H9c2 TAG inh = triacylglycerol accumulation inhibition; inhibition, % at 12.5 µM; AID 651582; H9c2 cells, Nile Red lipid (TAG) fluorescence; cells loaded with 200 µM oleic acid; hit rate 0.66% among 230,000;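 active means pattern-corrected inhibition of lipid staining of at least 50% with the nuclear-stain viability signal not falling by more than 50%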;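 further: 0% = DMSO wells and 100% = triacsin C control wells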
Hsp70 activator = switches on Hsp70 transcription. hit rate 0.04% among 200,000. activation, % at 10 µM. HeLa Hsp70 promoter luciferase reporter, luminescence; scaled: vehicle 0, proteasome-inhibitor control 100%;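 active means activation above the mean across all tested compounds plus 3 SD, cutoff set per campaign, cut at about 5.5% in these data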;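 further: 100% = MG132 at 30 µM as the positive control and 0% = DMSO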
ABHD5-PLIN5 inh = ABHD5-PLIN5 protein interaction inhibition; Q00G26+Q8WTS1; Split G. princeps luciferase complementation, luminescence, 4 h; inhibition, % at 4 µM; hit rate 0.78% among 360,000; AID 602281;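 active means inhibition above the mean inhibition across every tested compound plus 3 SD, cut at about 22% in these data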;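 further: 0% = DMSO only wells and the 100% control is not disclosed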
HIF act = HIF pathway transcriptional activation; AID 1910; U2OS HRE-luciferase reporter, luminescence; normalized: DMSO 0%, desferrioxamine 100%; hit rate 0.32% among 300,000; activation, % at 7.5 µM (by protocol);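 active means mean activation of at least 10% of the iron chelator positive control signal, with at least half of replicates also reaching 10%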
GAA850 FXN act = frataxin GAA850 promoter activation | HEK293 lucGAA850 FXN promoter luciferase reporter, 24 h; percent of 10 µM SAHA response | activation, % at 6 µM | hit rate 0.56% among 360,000 | AID 540364;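 active means activation above the average of all compounds screened plus 3 SD, cutoff fixed separately per campaign, cut at about 7.5% in these data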;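 further: 0% = DMSO wells and 100% = 10 µM SAHA wells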
Rad51 HR inh = blocks human Rad51 in homologous recombination | hRad51 DNA strand exchange, fluorescence dequenching | inhibition, % at 10 µM | hit rate 0.085% among 200,000;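 active means inhibition above 40% at the single screening dose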;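 further: 0% = DMSO control wells and 100% = blanks with heterologous ssDNA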
Target sequence (Q06609 whole entry, looked up): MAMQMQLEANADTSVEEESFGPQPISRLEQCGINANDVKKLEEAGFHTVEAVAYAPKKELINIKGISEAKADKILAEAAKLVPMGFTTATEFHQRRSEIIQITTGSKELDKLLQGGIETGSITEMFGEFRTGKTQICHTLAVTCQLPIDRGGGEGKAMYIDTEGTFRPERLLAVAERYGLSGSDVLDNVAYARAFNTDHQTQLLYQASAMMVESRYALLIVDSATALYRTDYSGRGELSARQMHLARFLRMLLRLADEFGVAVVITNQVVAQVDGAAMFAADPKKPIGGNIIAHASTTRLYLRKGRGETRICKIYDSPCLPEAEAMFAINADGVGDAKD
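Read-out basis: percent inhibition relative to plate controls and blanks / Assay system: human Rad51 nucleoprotein filaments preassembled on unlabelled ssDNA / Timing: filaments 15 min 37 °C, then compound 30 min / Control set: per-plate controls and blanks / Technique: fluorescence dequenching at 485/520 nm / Compound: 10 µM final, single point / Also added: Fluorescein- and BHQ1-tagged 47-mer duplex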
TAG conf = triacylglycerol accumulation inhibition, confirmation; shares compounds with H9c2 TAG inh; H9c2 lipid accumulation, Nile Red fluorescence; cells loaded with 200 µM oleic acid; inhibition, % at 12.5 µM; hit rate 71% among 990; AID 651629;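 active means mean inhibition across replicates of 40% or more; inactive means mean inhibition below 40%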;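 further: plate controls were DMSO only wells for no effect and Triacsin C treated wells for full effect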
Numbers without * were called inactive; nt = no result shown; ! = repeats disagree. This is a sample that favours compounds with a hit; in the whole collection about 1.9% have one here.

SMILES	H9c2 TAG inh	Hsp70 activator	ABHD5-PLIN5 inh	HIF act	GAA850 FXN act	Rad51 HR inh	TAG conf
O=C(Nc1ccc([N+](=O)[O-])cn1)c1cc(-c2cccc(Cl)c2)nc2ccccc12	67.6*	0.2	-0.1	-0.1	3.5	5.6	52.5*
Cn1nnc2c[n+](CC(=O)c3ccc(Cl)cc3)cc(Br)c21	58.9*	nt	-1.8	0.2	-2.4	nt	68.7*
O=c1c2c3nc4ccccc4nc3n(/N=C/c3ccccn3)c2ncn1-c1ccccc1	71.8*	nt	-0.2	0.5	0.8	13.3	70.6*
O=C(/C=C/c1ccc(OCCCF)cc1)NCc1ccc(Cl)c(Cl)c1	62.4*	-0.1	2.9	-0.3	-1.1	-9.6	51.8*
O=C(c1cc(-c2ccncc2)nc2c(Cl)cccc12)N1CCN(c2ccccc2F)CC1	55.6*	nt	1.1	-0.4	-4.0	nt	69.0*
O=C(Nc1sc2c(c1-c1nc3ccccc3[nH]1)CCCC2)C1CCCC1	57.6*	-0.2	-15.3	0.0	-0.6	-0.1	60.0*
CN(C)c1ncnc2c1ncn2C1OC(CO)C(O)C1O (stereo unspecified)	75.3*	-0.4	1.3	-1.3	-6.5	-0.1	46.5*
Cc1cc(C)cc(NCc2ccncc2)c1	11.9	nt	1.5	0.0	-0.4	nt	nt
COc1cccc(CN2CCN(S(=O)(=O)c3ccc(Cl)s3)CC2)c1	6.6	nt	1.1	-0.8	-2.3	nt	nt
Cc1noc(C)c1COc1cccc(C(=O)OCC(=O)N2CC(=O)Nc3ccccc32)c1	65.5*	-0.1	4.0	-0.6	-2.8	4.7	89.2*
CCN1C(=O)[C@H]2[C@H]3CN=C(SCc4ccc(OC)cc4)N3[C@@](CC)(C(=O)OC)[C@H]2C1=O	14.5	nt	6.6	nt	-0.2	nt	nt
Cc1cccc(NC(=O)CN(C)S(=O)(=O)c2ccc(-c3ccc(=O)[nH]n3)s2)c1C	nt	nt	13.4	-0.3	3.4	nt	nt
CCOc1cc2[nH]c(=O)n(CCCCCC(=O)NCc3ccco3)c(=O)c2cc1OCC	4.2	-0.2	4.6	1.1	0.2	0.6	nt
Nc1nn(-c2ccccc2)c(N)c1N=Nc1ccccc1	nt	0.1	-5.2	2.7	-2.3	-5.8	nt
CN1CCN(C(=O)c2ccc(Cc3cn(C)c4ccccc34)nc2)CC1	53.7*	nt	-5.3	nt	-2.7	nt	-0.2
CCCSc1nc(SCC(=O)NCc2ccccc2)c2c3c(sc2n1)COC(C)(CC)C3 (stereo unspecified)	63.1*	-0.4	4.9	0.1	-1.2	1.3	47.8*
COc1ccc(-c2nc(-c3ccccc3)c(-c3cc([N+](=O)[O-])ccc3C)[nH]2)cc1OC	50.1*	-0.4	-4.9	-0.5	-0.2	10.5	57.7*
CCOC(=O)[C@]12CCC=C1N(Cc1ccc3c(c1)OCO3)C(=O)[C@H](CC(=O)NCCc1ccccc1OC)C2	nt	nt	1.9	nt	nt	nt	nt
CCc1noc(C)c1C(=O)N(CC)c1nc2c(C)cccc2s1	3.0	nt	-5.7	-0.6	0.2	nt	nt
CC1(C)CC(=O)C2=C(C1)Oc1nc3ccccc3cc1C2C(C#N)C#N (stereo unspecified)	81.4*	-0.1	18.1	0.3	-1.0	-5.5	60.4*
Cc1ccnc(NC(=O)c2ccc(NC(=O)CC3SC(N4CCCC4)=NC3=O)cc2)c1 (stereo unspecified)	-2.9	nt	-7.9	0.6	1.7	nt	nt
CC(C)CCNCC(O)CON=C1c2ccccc2-c2ccccc21 (stereo unspecified)	64.2*	-0.1	11.1	-7.5	-0.9	4.7	41.7*
COc1ccc(NC(=O)C(C)N2c3cccc4cccc(c34)S2(=O)=O)cc1OC (stereo unspecified)	nt	-0.4	-5.8	-0.3	0.1	10.0	nt
CC1CC(C)CN(CC(=O)c2cccs2)C1 (stereo unspecified)	58.6*	-0.2	2.9	-0.2	-1.7	-42.5	6.0
C=CC[C@@H](CC(=O)N(CCO)Cc1ccccc1)C(=O)N[C@H](COC(=O)[C@@H](CC=C)CC(=O)OC(C)(C)C)C(C)(C)C	72.6*	nt	1.9	nt	-5.2	nt	80.8*
SMILES	H9c2 TAG inh	Hsp70 activator	ABHD5-PLIN5 inh	HIF act	GAA850 FXN act	Rad51 HR inh	TAG conf
O=c1c2ccccc2cnn1Cc1nnc(-c2cccs2)o1	nt	nt	0.8	0.4	0.5	nt	nt
CCOc1cc2c(cc1O)CCC1C2CCC2(C)C(O)CCC12 (stereo unspecified)	73.0*	nt	3.4	nt	-1.0	nt	57.4*
Cc1cc(N/N=C/c2cccc(Cl)c2)nc(-n2nc(C)cc2C)n1	52.9*	nt	-9.9	-0.2	-0.3	1.6	40.5*
CCc1ccc(-c2c(C)sc(NC(C)=O)c2C(N)=O)cc1	nt	-0.4	-4.4	-0.2	2.3	-6.6	nt
COc1ccccc1NC(=S)N1CCC(c2nc3cc(C)c(C)cc3[nH]2)CC1	nt	-0.2	0.7	0.2	3.4	5.1	nt
Oc1ccc(-c2csc(Nc3ncccn3)n2)c(O)c1	1.9	0.0	-1.7	2.3	3.1	9.6	nt
CCCCNC(=O)Cn1nc(-c2ccc(C)cc2)ccc1=O	nt	nt	-5.3	-1.0	1.2	nt	nt
Cc1ccccc1OCC(=O)NCCCNC(=O)c1ccco1	nt	nt	5.7	0.0	1.5	nt	nt
Cc1cc2c(cc1C)N[C@]1(C[C@H]3CCCC(=O)N4CC[C@@H](C1)[C@@H]34)C(=NC(C)(C)CC(C)(C)C)N2	28.5	nt	-1.1	nt	0.9	nt	nt
CCc1ccc(CCC(=O)N2CCN(S(=O)(=O)c3ccc(Br)cc3)CC2)cc1	-0.1	nt	-2.8	nt	-1.3	nt	nt
CC1(C(=O)N/N=C/c2ccc3c(c2)OCO3)CC1(Br)Br (stereo unspecified)	-1.2	nt	-10.6	0.1	7.1	nt	nt
Clc1ccc(OCCn2cnc3ccccc32)cc1	nt	-0.2	5.1	0.6	2.8	9.0	nt
O=C(NNC(=O)C1CCCO1)c1ccccc1Cl (stereo unspecified)	-6.0	-0.3	-1.9	-0.2	-0.2	7.4	nt
CCN(CC)CCNc1ncnc2c1sc1nc(N3CCCC3)c3c(c12)CC(C)(C)OC3	56.0*	-0.5	11.4	-0.8	6.7	nt	45.5*
NC(=O)Cc1nc(-c2ccc(Br)cc2)cs1	nt	-0.2	-1.9	0.6	1.6	3.3	nt
CN(C)c1ccc(N=Nc2ccccc2C(=O)OCC(=O)N2CCCC2)cc1	nt	-0.2	9.3	0.3	4.0	2.0	nt
CCOC(=O)/C(=N\Nc1cccc(C(F)(F)F)c1)N(CCOC)CCOC	nt	-0.4	-1.6	0.1	-0.3	1.4	nt
COc1ccc(-n2nc(C(=O)Nc3ccc(OC)c(OC)c3)c3c4ccccc4n(C)c3c2=O)cc1	81.8*	-0.2	1.3	-3.1	0.1	-3.3	29.0
O=C(Nc1ccc(-c2csc(Nc3ccc(Cl)cc3)n2)cc1)c1cc([N+](=O)[O-])cc(C(F)(F)F)c1	50.8*	nt	-2.9	0.2	1.2	3.4	57.4*
COC(=O)C1(C)CCCC2(C)C3CCC(C(C)C)C(CO)C3C(CO)CC12 (stereo unspecified)	-6.9	nt	9.8	nt	-0.1	nt	nt
COc1ccc(-c2sc3cc4c(cc3c2C#Cc2ccc(N)cc2)OCO4)cc1	55.4*	nt	17.1	nt	2.3	nt	58.5*
COc1ccc(N2CCN(CC(=O)c3c(C)n(C)c4ccc(OC)cc34)CC2)cc1	54.8*	nt	-12.9	0.6	1.9	31.1	-92.4

Screening results as filed in PubChem.
